Compound activity (PubChem BioAssay)
MEKK2 mut-MEK5 – MEK5 binding signal on mutant MEKK2 PB1, primary screen, biochemical, multiplex bead flow cytometry, Alexa488-MEK5. hit rate 0.35% among 290,000. Alexa488-MEK5 binding to MEKK2 mutant. percent response, % at 10 µM; in the data active = percent response above about 24%, passing the limit was not always enough
T cruzi inh – inhibitors of intracellular T. cruzi growth, primary screen, luminescence, NIH3T3 host cells; T. cruzi beta-gal in NIH3T3, 90 h; inhibition, % (test concentration not listed); hit rate 1.4% among 300,000; AID 1885, 2009;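 active = mean inhibition across valid replicates above about 55%, limit read from the data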;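 note: signal also drops with host cell toxicity which is not excluded here; 0% = plate median of DMSO wells and 100% = zero luminescence signal; higher percent means less beta-gal luminescence so fewer parasites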
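System: mouse NIH/3T3 fibroblasts infected with β-gal-expressing T. cruzi Tulahuen C4 / Input: NIH/3T3 cells, 5,000 per well / Buffer or medium: Low-serum DMEM with 2% FBS / Probe or stimulus: 5000 reporter trypomastigotes per well / Schedule: ≥90 h infection period, 3 h prior cell attachment / Measured by: GalScreen luminescence, 60 min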
NS3 helicase inh – inhibitors of HCV NS3 helicase, primary screen, biochemical, Cy5 molecular beacon fluorescence; Hepatitis C virus NS3 helicase; NS3 helicase DNA unwinding; inhibition, % at 10.9 µM; hit rate 0.56% among 290,000;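 active = inhibition above the mean of all tested compounds plus 3 SD, set per campaign, cut at about 35% in these data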;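 note: 0% = DMSO wells and 100% = thioflavine S control wells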
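System: NS3 helicase fragment of HCV / Schedule: 1 h at 25 °C / Control set: DMSO alone as 0% and 110 µM thioflavine S as 100% / Reagent: Cy5/quencher beacon DNA duplex and ATP to start / Technique: Cy5 fluorescence / Replication: singlicate / Evaluation: % inhibition of end-to-start signal ratio versus controls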
DNA FID counter – compounds displacing fluorescent DNA intercalator, primary screen, artefact control for HCV NS3 helicase inhibitor project, biochemical, FID fluorescence. DNA fluorescent intercalator displacement. inhibition, % at 7.9 µM. hit rate 0.17% among 290,000. AID 1845, 2009; in the data active = inhibition above about 37%;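 note: 0% = vehicle and 100% = reference compound; higher means more ethidium bromide displaced from hairpin DNA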
MEKK3 PB1 HTS – modulators of MEKK3-MEK5 PB1 binding, primary screen, biochemical, wildtype MEKK3, multiplex bead flow cytometry, Alexa488-MEK5. bead-based flow cytometry, Alexa488-MEK5 binding to MEKK3; actives lie on both sides; 0 = blocked by unlabeled MEK5, 100 = vehicle. Mitogen-activated protein kinase kinase kinase 3 (Homo sapiens), Q99759. binding response (% of control), % at 10 µM. hit rate 1.4% among 290,000;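 active = binding response more than 3 SD above or below the average of its plate-row segment, actives on both sides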;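 note: Alexa488 bead fluorescence after subtracting the streptavidin-only scavenger bead signal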
Target sequence (Q99759 whole entry, looked up): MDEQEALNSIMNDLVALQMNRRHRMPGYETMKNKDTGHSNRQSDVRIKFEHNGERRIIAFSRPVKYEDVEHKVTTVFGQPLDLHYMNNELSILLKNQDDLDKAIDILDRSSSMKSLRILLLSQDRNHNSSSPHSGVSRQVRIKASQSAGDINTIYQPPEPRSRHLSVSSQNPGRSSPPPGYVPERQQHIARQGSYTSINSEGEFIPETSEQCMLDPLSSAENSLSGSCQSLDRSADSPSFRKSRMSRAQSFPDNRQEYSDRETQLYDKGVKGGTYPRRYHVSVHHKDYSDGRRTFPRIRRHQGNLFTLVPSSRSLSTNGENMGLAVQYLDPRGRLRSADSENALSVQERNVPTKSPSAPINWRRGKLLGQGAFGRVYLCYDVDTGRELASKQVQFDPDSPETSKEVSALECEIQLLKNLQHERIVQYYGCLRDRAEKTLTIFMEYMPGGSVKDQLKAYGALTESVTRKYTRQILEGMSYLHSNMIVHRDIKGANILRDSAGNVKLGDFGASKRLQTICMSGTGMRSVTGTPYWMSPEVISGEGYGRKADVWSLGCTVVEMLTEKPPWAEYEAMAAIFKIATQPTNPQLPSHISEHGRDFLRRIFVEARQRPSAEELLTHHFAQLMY
MEKK2 WT-MEK5 – modulators of MEK5 binding to wildtype MEKK2, primary screen, biochemical, multiplex bead flow cytometry, Alexa488-MEK5. hit rate 1.1% among 290,000. Alexa488-MEK5 binding to MEKK2 WT; actives lie on both sides. AID 1531, 2009. Mitogen-activated protein kinase kinase kinase 2 (Homo sapiens), Q9Y2U5. binding response (% of control), % at 10 µM; in the data active = binding response below about 67% or above about 130%
* = called active by the depositor; [ ] = dose if it differs, or a comment. Most compounds without a hit are left out; they make up all but 4.1% or so of the library.

`CCCCCOc1ccc(NC2=CC(=O)CCC2)cc1` gave MEKK2 mut-MEK5 -1, T cruzi inh 8, NS3 helicase inh -9, DNA FID counter -28, MEKK3 PB1 HTS 102 and MEKK2 WT-MEK5 103.
`Cc1ccccc1-n1cnc2c(sc3nc(N4CCOCC4)c4c(c32)CCCC4)c1=O` gave MEKK2 mut-MEK5 -11, T cruzi inh 71*, NS3 helicase inh -3, DNA FID counter -21, MEKK3 PB1 HTS 86 and MEKK2 WT-MEK5 81.
Screening CN1CCC(N(C)S(=O)(=O)c2ccc(NC(=O)COc3ccc(F)cc3)cc2)CC1 returned T cruzi inh 58*.
For Cc1ccc(Cl)cc1NC(=S)N/N=C/c1cccc2ccccc12 the results were MEKK2 mut-MEK5 0, T cruzi inh 59*, NS3 helicase inh 30, DNA FID counter -17, MEKK3 PB1 HTS 105 and MEKK2 WT-MEK5 99.
N#C/C(=C\c1ccc(C(=O)O)cc1)c1nc2sc3c(c2c(=O)[nH]1)CCCC3 was read as MEKK2 mut-MEK5 0, NS3 helicase inh 14, DNA FID counter -13, MEKK3 PB1 HTS 99 and MEKK2 WT-MEK5 98.
For CCN(C(=O)COC(=O)c1ccccc1NCCO)c1cccc2ccccc12 the results were T cruzi inh 24.
O=C(NCc1cc2ccccc2[nH]1)C1CCC(=O)N(CCCN2CCCC2=O)C1 (configuration not stated) was read as MEKK2 mut-MEK5 6, T cruzi inh 2, NS3 helicase inh -3, DNA FID counter -4, MEKK3 PB1 HTS 96 and MEKK2 WT-MEK5 99.
CCOC(=O)c1c(NC(=O)Cn2cnc([N+](=O)[O-])n2)sc(C)c1C was read as MEKK2 mut-MEK5 -4, T cruzi inh 72*, NS3 helicase inh -1, DNA FID counter 1, MEKK3 PB1 HTS 102 and MEKK2 WT-MEK5 101.
CN(C)CCCNC(=O)c1ccc(Cl)c(S(=O)(=O)N(C)c2ccccc2)c1 was read as MEKK2 mut-MEK5 1, T cruzi inh 65*, NS3 helicase inh -4, DNA FID counter 16, MEKK3 PB1 HTS 99 and MEKK2 WT-MEK5 109.
Screening Cc1cccc(-c2nnc(SCC(=O)C(C)(C)C)n2C)c1 returned MEKK2 mut-MEK5 14, T cruzi inh 0, NS3 helicase inh 1, DNA FID counter -12, MEKK3 PB1 HTS 107 and MEKK2 WT-MEK5 99.
Screening COc1ccc(C(=O)Nc2ccccc2C(=O)NC(Cc2c[nH]c3ccccc23)C(=O)O)cc1 (configuration not stated) returned MEKK2 mut-MEK5 -13, T cruzi inh -10, NS3 helicase inh 26, DNA FID counter -11, MEKK3 PB1 HTS 82 and MEKK2 WT-MEK5 88.
For CCS(=O)(=O)N1CCN(CC(=O)NC2CCCCC2)CC1 the results were MEKK2 mut-MEK5 3, T cruzi inh -3, NS3 helicase inh 6, DNA FID counter 3, MEKK3 PB1 HTS 100 and MEKK2 WT-MEK5 99.
For COc1ccc(NC(=O)c2cc3ccccc3cc2OC)cc1 the results were MEKK2 mut-MEK5 5, T cruzi inh 9, NS3 helicase inh 5, DNA FID counter -19, MEKK3 PB1 HTS 102 and MEKK2 WT-MEK5 105.
CS(=O)(=O)N1CCc2cc(-c3csc(NC(=O)C(c4ccccc4)c4ccccc4)n3)ccc21 was read as MEKK2 mut-MEK5 -3, T cruzi inh 61*, NS3 helicase inh -5, DNA FID counter 3, MEKK3 PB1 HTS 101 and MEKK2 WT-MEK5 94.
For O=C(NC(Nc1nc2ccc([N+](=O)[O-])cc2s1)(C(F)(F)F)C(F)(F)F)c1ccccc1Cl the results were MEKK2 mut-MEK5 13, T cruzi inh 55*, NS3 helicase inh 3, DNA FID counter -2, MEKK3 PB1 HTS 105 and MEKK2 WT-MEK5 103.
Screening COc1ccc(Cl)cc1NC(=S)N(Cc1cccnc1)Cc1ccco1 returned MEKK2 mut-MEK5 0, T cruzi inh 66*, NS3 helicase inh -7, DNA FID counter -4, MEKK3 PB1 HTS 110 and MEKK2 WT-MEK5 106.
Cn1c(-c2c(N)n(CCCc3ccccc3)c3nc4ccccc4nc23)nc2ccccc21 was read as MEKK2 mut-MEK5 5, T cruzi inh 71*, NS3 helicase inh -7, DNA FID counter -2, MEKK3 PB1 HTS 101 and MEKK2 WT-MEK5 122.
For O=C(CN1C(=O)CCC1=O)c1ccc(-c2ccccc2)cc1 the results were MEKK2 mut-MEK5 -1, T cruzi inh -3, NS3 helicase inh -6, DNA FID counter -11, MEKK3 PB1 HTS 102 and MEKK2 WT-MEK5 103.
Screening Cc1ccc(C)c(N2CCN(CCCNC(=O)CCC(=O)N3CCOc4ccc(Cl)cc43)CC2)c1 returned MEKK2 mut-MEK5 16, T cruzi inh 5, NS3 helicase inh -19, DNA FID counter 28, MEKK3 PB1 HTS 107 and MEKK2 WT-MEK5 150*.
`Cc1c(CCOC(=O)c2cc([N+](=O)[O-])cc([N+](=O)[O-])c2)sc[n+]1CC(=O)c1ccc(Br)cc1` gave MEKK2 mut-MEK5 9, T cruzi inh 57*, NS3 helicase inh -43, DNA FID counter 28, MEKK3 PB1 HTS 105 and MEKK2 WT-MEK5 124.
`Nc1nc(-c2ccccn2)nc(N)c1Cc1ccc(Cl)cc1Cl` gave MEKK2 mut-MEK5 0, T cruzi inh 73*, NS3 helicase inh -2, DNA FID counter -9, MEKK3 PB1 HTS 101 and MEKK2 WT-MEK5 99.
Screening O=C(Cc1ccc(Br)cc1)Nc1ncc([N+](=O)[O-])s1 returned MEKK2 mut-MEK5 -5, T cruzi inh 60*, NS3 helicase inh -1, DNA FID counter 11, MEKK3 PB1 HTS 93 and MEKK2 WT-MEK5 88.
For CCOc1cc(/C=C(/NC(C)=O)C(=O)O)cc(Cl)c1OCc1cccc(Br)c1 the results were MEKK2 mut-MEK5 11, T cruzi inh -5, NS3 helicase inh 25, DNA FID counter -17, MEKK3 PB1 HTS 109 and MEKK2 WT-MEK5 99.
For O=C(Nc1nc2nccc(-c3ccccc3)n2n1)c1ccccc1 the results were MEKK2 mut-MEK5 3, T cruzi inh 23, NS3 helicase inh -7, DNA FID counter -2, MEKK3 PB1 HTS 102 and MEKK2 WT-MEK5 103.
For CN(CC(=O)Nc1cccc(F)c1)C(=O)c1cccc(S(=O)(=O)N2CC3(C)CC2CC(C)(C)C3)c1 (configuration not stated) the results were T cruzi inh 23.
